Laboratory results from ChEMBL document CHEMBL3124843, “Synthesis, cytostatic, antimicrobial, and anti-HCV activity of 6-substituted 7-(het)aryl-7-deazapurine ribonucleosides” (J Med Chem, 2014).
Active and inactive are the calls of the source. The rule behind the calls is not given here.

Experiments:
[1] = Cytotoxicity against human HuH7 cells infected with Hepatitis C virus subtype 2a; assay type: cell-based, Huh-7
Hepatitis C virus [2] = assay: Antiviral activity against Hepatitis C virus subtype 2a infected in human HuH7 cells; assay type: functional, organism-based, Hepacivirus hominis; conditions: genotype 2a, Huh-7
[3] = Cytotoxicity against human HuH7 cells infected with Hepatitis C virus subtype 1b; assay type: cell-based, Huh-7
Hepatitis C virus [4] = assay: Antiviral activity against Hepatitis C virus subtype 1b infected in human HuH7 cells; assay type: functional, organism-based, Hepacivirus hominis; conditions: genotype 1b, Huh-7
Candida tropicalis = assay: Antifungal activity against Candida tropicalis after 48 hrs; assay type: functional, organism-based
Pichia kudriavzevii = assay: Antifungal activity against Candida crusei after 48 hrs; assay type: functional, organism-based
Candida parapsilosis = assay: Antifungal activity against Candida parapsilosis after 48 hrs; assay type: functional, organism-based
Candida albicans = assay: Antifungal activity against Candida albicans after 48 hrs; assay type: functional, organism-based
Pseudomonas aeruginosa [5] = assay: Antibacterial activity against multi-resistant Pseudomonas aeruginosa A/16575 after 24 hrs; assay type: functional, organism-based
Escherichia coli [6] = assay: Antibacterial activity against multi-resistant Escherichia coli C/16702 after 24 hrs; assay type: functional, organism-based
[7] = tested on: Staphylococcus haemolyticus; assay: Antibacterial activity against methicillin-resistant Staphylococcus haemolyticus A/16568 after 24 hrs; assay type: functional, organism-based
Staphylococcus aureus [8] = assay: Antibacterial activity against methicillin-resistant Staphylococcus aureus MRSA 4591 after 24 hrs; assay type: functional, organism-based
Pseudomonas aeruginosa [9] = assay: Antibacterial activity against Pseudomonas aeruginosa CCM 3955 after 24 hrs; assay type: functional, organism-based
Escherichia coli [10] = assay: Antibacterial activity against Escherichia coli CCM 3954 after 24 hrs; assay type: functional, organism-based
Staphylococcus aureus [11] = assay: Antibacterial activity against Staphylococcus aureus CCM 3953 after 24 hrs; assay type: functional, organism-based
Enterococcus faecalis = assay: Antibacterial activity against Enterococcus faecalis CCM 4224 after 24 hrs; assay type: functional, organism-based
[12] = Antiproliferative activity against human HeLaS3 cells after 72 hrs by XTT assay; assay type: functional, cell-based; conditions: HeLa S3, 72 h
Method in brief: (§1)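 Antiproliferative test on HL-60 promyelocytic leukemia and HeLa S3 cervical carcinoma cells growing in liquid suspension.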

HL-60 = assay: Antiproliferative activity against human HL60 cells after 72 hrs by XTT assay; assay type: functional, cell-based; conditions: HL-60, 72 h; method in brief: as §1
HepG2 = assay: Antiproliferative activity against human HepG2 cells after 72 hrs by XTT assay; assay type: functional, cell-based; conditions: HepG2, 72 h
MRC5 = assay: Cytostatic activity against human MRC5 cells after 72 hrs by MTT assay; assay type: ADME, cell-based; conditions: MRC5, 72 h
Method in brief: (§2)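 IC50 is the concentration that cuts cell growth by 50%, read by quantitative metabolic MTT staining after a 3-day treatment. The resistant sublines were made by raising the concentration of the cytotoxic drug step by step. CEM-DNR-bulk (daunorubicin-selected) stably overexpresses mrp-1. K562-TAX (paclitaxel-selected) expresses only mdr-1. HCT116p53−/− carries null p53 alleles. BJ and MRC-5 are nonmalignant fibroblasts.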

BJ = assay: Cytostatic activity against human BJ cells after 72 hrs by MTT assay; assay type: ADME, cell-based; method in brief: as §2
HCT-116 [13] = assay: Cytostatic activity against p53-deficient human HCT116 cells after 72 hrs by MTT assay; assay type: functional, cell-based; conditions: HCT-116, 72 h; method in brief: as §2
HCT-116 [14] = assay: Cytostatic activity against human HCT116 cells after 72 hrs by MTT assay; assay type: functional, cell-based; conditions: HCT-116, 72 h; method in brief: as §2
A549 = assay: Cytostatic activity against human A549 cells after 72 hrs by MTT assay; assay type: functional, cell-based; conditions: A549, 72 h; method in brief: as §2
K562 [15] = assay: Cytostatic activity against paclitaxel-resistant human K562 cells after 72 hrs by MTT assay; assay type: functional, cell-based; conditions: K562, 72 h; method in brief: as §2
K562 [16] = assay: Cytostatic activity against human K562 cells after 72 hrs by MTT assay; assay type: functional, cell-based; conditions: K562, 72 h; method in brief: as §2
[17] = Cytostatic activity against human CEM-DNR-bulk cells after 72 hrs by MTT assay; assay type: functional, cell-based; method in brief: as §2
CCRF-CEM = assay: Cytostatic activity against human CCRF-CEM cells after 72 hrs by MTT assay; assay type: functional, cell-based; method in brief: as §2

| Structure (SMILES) | CC50 [1] | EC50 (Hepatitis C virus [2]) | CC50 [3] | EC50 (Hepatitis C virus [4]) | Activity (Candida tropicalis) | Activity (Pichia kudriavzevii) | Activity (Candida parapsilosis) | Activity (Candida albicans) | Activity (Pseudomonas aeruginosa [5]) | Activity (Escherichia coli [6]) | Activity [7] | Activity (Staphylococcus aureus [8]) | Activity (Pseudomonas aeruginosa [9]) | Activity (Escherichia coli [10]) | Activity (Staphylococcus aureus [11]) | Activity (Enterococcus faecalis) | IC50 [12] | IC50 (HL-60) | IC50 (HepG2) | IC50 (MRC5) | other results |
| --- | --- | --- | --- | --- | --- | --- | --- | --- | --- | --- | --- | --- | --- | --- | --- | --- | --- | --- | --- | --- | --- |
| CSc1ncnc2c1c(-c1cc3ccccc3o1)cn2[C@@H]1O[C@H](CO)[C@@H](O)[C@H]1O | > 44 µM | 29.6 µM | > 44 µM | 8.03 µM | inactive | inactive | inactive | inactive | inactive | inactive | inactive | inactive | inactive | inactive | inactive | inactive | 1.93 µM | 1.21 µM | > 20 µM | 70.8 µM | IC50 (BJ): 67.2 µM; IC50 (HCT-116 [13]): > 20 µM; IC50 (HCT-116 [14]): > 20 µM; IC50 (A549): > 20 µM; IC50 (K562 [15]): > 20 µM; IC50 (K562 [16]): 17.2 µM; IC50 [17]: > 20 µM; IC50 (CCRF-CEM): > 20 µM |
| Cc1nc(N)c2c(-c3ccoc3)cn([C@@H]3O[C@H](CO)[C@@H](O)[C@H]3O)c2n1 | > 44 µM | > 44 µM | > 44 µM | > 44 µM | inactive | inactive | inactive | inactive | inactive | inactive | inactive | inactive | inactive | inactive | inactive | inactive | > 20 µM | > 20 µM | > 20 µM | > 100 µM | IC50 (BJ): > 100 µM; IC50 (HCT-116 [13]): > 20 µM; IC50 (HCT-116 [14]): > 20 µM; IC50 (A549): > 20 µM; IC50 (K562 [15]): > 20 µM; IC50 (K562 [16]): > 20 µM; IC50 [17]: > 20 µM; IC50 (CCRF-CEM): > 100 µM |
| Cc1ncnc2c1c(-c1ccoc1)cn2[C@@H]1O[C@H](CO)[C@@H](O)[C@H]1O | > 44 µM | > 44 µM | > 44 µM | 4.43 µM | inactive | inactive | inactive | inactive | inactive | inactive | inactive | inactive | inactive | inactive | inactive | inactive | > 20 µM | > 15 µM | 5.32 µM | 98.3 µM | IC50 (BJ): 89.2 µM; IC50 (HCT-116 [13]): > 20 µM; IC50 (HCT-116 [14]): > 20 µM; IC50 (A549): > 20 µM; IC50 (K562 [15]): > 20 µM; IC50 (K562 [16]): > 20 µM; IC50 [17]: > 20 µM; IC50 (CCRF-CEM): > 20 µM |
| Nc1nc2c(c(-c3cc4ccccc4o3)cn2[C@@H]2O[C@H](CO)[C@@H](O)[C@H]2O)c(=O)[nH]1 | > 44 µM | > 44 µM | > 44 µM | > 44 µM | inactive | inactive | inactive | inactive | inactive | inactive | inactive | inactive | inactive | inactive | inactive | inactive | > 20 µM | > 20 µM | > 20 µM | > 100 µM | IC50 (BJ): > 100 µM; IC50 (HCT-116 [13]): > 100 µM; IC50 (HCT-116 [14]): > 100 µM; IC50 (A549): > 100 µM; IC50 (K562 [15]): > 20 µM; IC50 (K562 [16]): > 20 µM; IC50 [17]: > 20 µM; IC50 (CCRF-CEM): > 20 µM |
| Nc1nc(N)c2c(-c3ccccc3)cn([C@@H]3O[C@H](CO)[C@@H](O)[C@H]3O)c2n1 | > 44 µM | > 44 µM | > 44 µM | > 44 µM | inactive | inactive | inactive | inactive | inactive | inactive | inactive | inactive | inactive | inactive | inactive | inactive | > 20 µM | > 15 µM | > 20 µM | > 100 µM | IC50 (BJ): > 100 µM; IC50 (HCT-116 [13]): > 20 µM; IC50 (HCT-116 [14]): > 20 µM; IC50 (A549): > 20 µM; IC50 (K562 [15]): > 20 µM; IC50 (K562 [16]): > 20 µM; IC50 [17]: > 20 µM; IC50 (CCRF-CEM): > 20 µM |
| Cc1ncnc2c1ccn2[C@@H]1O[C@H](CO)[C@@H](O)[C@H]1O | 0.12 µM | 0.02 µM | 0.23 µM | 0.02 µM | inactive | inactive | inactive | inactive | inactive | inactive | inactive | inactive | inactive | inactive | inactive | inactive | 0.02 µM | 0.02 µM | 0.06 µM | 0.09 µM | IC50 (BJ): 0.07 µM; IC50 (HCT-116 [13]): 0.06 µM; IC50 (HCT-116 [14]): 0.03 µM; IC50 (A549): 0.03 µM; IC50 (K562 [15]): 0.05 µM; IC50 (K562 [16]): 0.01 µM; IC50 [17]: 0.05 µM; IC50 (CCRF-CEM): 0.01 µM |
| O=c1[nH]cnc2c1c(-c1cccs1)cn2[C@@H]1O[C@H](CO)[C@@H](O)[C@H]1O | > 44 µM | > 44 µM | > 44 µM | > 44 µM | inactive | inactive | inactive | inactive | inactive | inactive | inactive | inactive | inactive | inactive | inactive | inactive | > 20 µM | > 20 µM | > 20 µM | > 100 µM | IC50 (BJ): > 100 µM; IC50 (HCT-116 [13]): > 20 µM; IC50 (HCT-116 [14]): > 20 µM; IC50 (A549): > 20 µM; IC50 (K562 [15]): > 20 µM; IC50 (K562 [16]): > 20 µM; IC50 [17]: > 20 µM; IC50 (CCRF-CEM): > 20 µM |
| O=c1[nH]cnc2c1c(-c1ccoc1)cn2[C@@H]1O[C@H](CO)[C@@H](O)[C@H]1O | > 44 µM | 22.3 µM | > 44 µM | 4.54 µM | inactive | inactive | inactive | inactive | inactive | inactive | inactive | inactive | inactive | inactive | inactive | inactive | > 20 µM | 6.37 µM | 12.1 µM | > 100 µM | IC50 (BJ): > 100 µM; IC50 (HCT-116 [13]): 14.8 µM; IC50 (HCT-116 [14]): 10.3 µM; IC50 (A549): > 20 µM; IC50 (K562 [15]): 14.5 µM; IC50 (K562 [16]): 12.5 µM; IC50 [17]: > 20 µM; IC50 (CCRF-CEM): 9.03 µM |
